The record followed here is ChEMBL document CHEMBL3751740, “New MKLP-2 inhibitors in the paprotrain series: Design, synthesis and biological evaluations” (Bioorg Med Chem, 2016).

For one experiment, the system named is HepG2. Nature of the experiment: Growth inhibition of human HepG2 cells incubated for 4 days by WST-1 assay. The experiment is classed as functional. Particulars: HepG2, 96 h. In short, it runs like this: (§1)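 Cells were kept at 37 °C under 5% CO2 and plated on day 0 at 500–5000 cells/well. On day 1 they received ten concentrations from 0.0025 to 50 µM (final), in triplicate. On day 4 WST-1 was added, followed by 30 min–4 h incubation and absorbance at 450 nm. GI50 is the concentration killing 50% of cells.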
(Tetrazolium dyes change colour on reduction, which living cells bring about.)

In the next experiment the test system is MDA-MB-231. Put plainly: Growth inhibition of human MDA-MB-231 cells incubated for 4 days by WST-1 assay. The experiment is classed as functional. Particulars: MDA-MB-231, 96 h. In outline:
as §1

A further experiment relates to MCF7. Nature of the experiment: Growth inhibition of human MCF7 cells incubated for 4 days by WST-1 assay. The following applies: MCF7, 96 h. The experiment is classed as functional. In outline:
as §1

Experiment [1] in a line: Growth inhibition of human PK59 cells incubated for 4 days by WST-1 assay. Particulars: PK-59, 96 h. Format: functional. In outline:
as §1

A further experiment concerns A549. Put plainly: Growth inhibition of human A549 cells incubated for 4 days by WST-1 assay. Format: functional. Particulars: A549, 96 h. In outline: as §1
A further experiment has as its system K562. Nature of the experiment: Growth inhibition of human K562 cells incubated for 4 days by WST-1 assay. The following applies: K562, 96 h. Format: functional. In short, it runs like this: as §1
The test system of a further experiment is NCI-H460. Put plainly: Growth inhibition of human NCI-H460 cells incubated for 4 days by WST-1 assay. The experiment is classed as functional. Particulars: NCI-H460, 96 h. In outline:
as §1

In another experiment the test system is HT-29. Put plainly: Growth inhibition of human HT-29 cells incubated for 4 days by WST-1 assay. Particulars: HT-29, 96 h. Format: functional. In short, it runs like this: as §1
In experiment [2] the target is T1, Kinesin-like protein KIFC3 (Homo sapiens) (UniProt Q9BVG8).
T1 sequence (whole entry): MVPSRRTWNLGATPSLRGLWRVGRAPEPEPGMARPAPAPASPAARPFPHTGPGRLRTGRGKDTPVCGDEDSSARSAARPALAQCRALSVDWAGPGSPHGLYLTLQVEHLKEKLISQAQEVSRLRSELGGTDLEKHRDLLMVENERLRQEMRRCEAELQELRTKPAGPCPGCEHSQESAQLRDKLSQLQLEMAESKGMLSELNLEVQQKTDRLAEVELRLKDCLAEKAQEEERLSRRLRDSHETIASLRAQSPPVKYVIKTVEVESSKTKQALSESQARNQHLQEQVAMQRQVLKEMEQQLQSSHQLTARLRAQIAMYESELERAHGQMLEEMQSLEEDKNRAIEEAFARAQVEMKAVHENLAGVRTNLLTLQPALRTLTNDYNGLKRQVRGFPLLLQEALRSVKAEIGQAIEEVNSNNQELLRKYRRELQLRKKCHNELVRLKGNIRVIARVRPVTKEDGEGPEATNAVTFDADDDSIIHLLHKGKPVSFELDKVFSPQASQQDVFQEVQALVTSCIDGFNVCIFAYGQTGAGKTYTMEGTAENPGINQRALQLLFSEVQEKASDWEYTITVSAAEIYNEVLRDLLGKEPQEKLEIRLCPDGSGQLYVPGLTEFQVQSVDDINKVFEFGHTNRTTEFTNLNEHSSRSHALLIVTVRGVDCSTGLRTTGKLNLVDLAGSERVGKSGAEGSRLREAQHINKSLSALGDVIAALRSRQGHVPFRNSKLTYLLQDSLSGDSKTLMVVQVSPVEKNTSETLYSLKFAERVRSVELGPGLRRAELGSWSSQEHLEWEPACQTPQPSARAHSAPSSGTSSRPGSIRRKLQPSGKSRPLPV
Nature of the experiment: Inhibition of porcine brain microtubule-stimulated human recombinant GST-tagged KIFC3 ATPase activity at 1 mM by microplate reader in presence of Mg2+ ATP relative to control. In outline:
(§2)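 Motor domain at 15 µM final, in 7.5 mM PIPES-NaOH pH 7.0 with […], 10 µM Taxol, ELIPA 1 and 2 reagents and 1.25 mg/mL microtubules. AMP-PNP, a slowly hydrolysable ATP analog and general ATPase inhibitor, tested at 1 mM. Reaction started with 1 mM Mg2+ATP at 22 °C and read kinetically at 360 nm. Run in triplicate.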

Experiment [3] has as its target T2, Chromosome-associated kinesin KIF4A (Homo sapiens) (UniProt O95239).
T2 sequence (whole entry): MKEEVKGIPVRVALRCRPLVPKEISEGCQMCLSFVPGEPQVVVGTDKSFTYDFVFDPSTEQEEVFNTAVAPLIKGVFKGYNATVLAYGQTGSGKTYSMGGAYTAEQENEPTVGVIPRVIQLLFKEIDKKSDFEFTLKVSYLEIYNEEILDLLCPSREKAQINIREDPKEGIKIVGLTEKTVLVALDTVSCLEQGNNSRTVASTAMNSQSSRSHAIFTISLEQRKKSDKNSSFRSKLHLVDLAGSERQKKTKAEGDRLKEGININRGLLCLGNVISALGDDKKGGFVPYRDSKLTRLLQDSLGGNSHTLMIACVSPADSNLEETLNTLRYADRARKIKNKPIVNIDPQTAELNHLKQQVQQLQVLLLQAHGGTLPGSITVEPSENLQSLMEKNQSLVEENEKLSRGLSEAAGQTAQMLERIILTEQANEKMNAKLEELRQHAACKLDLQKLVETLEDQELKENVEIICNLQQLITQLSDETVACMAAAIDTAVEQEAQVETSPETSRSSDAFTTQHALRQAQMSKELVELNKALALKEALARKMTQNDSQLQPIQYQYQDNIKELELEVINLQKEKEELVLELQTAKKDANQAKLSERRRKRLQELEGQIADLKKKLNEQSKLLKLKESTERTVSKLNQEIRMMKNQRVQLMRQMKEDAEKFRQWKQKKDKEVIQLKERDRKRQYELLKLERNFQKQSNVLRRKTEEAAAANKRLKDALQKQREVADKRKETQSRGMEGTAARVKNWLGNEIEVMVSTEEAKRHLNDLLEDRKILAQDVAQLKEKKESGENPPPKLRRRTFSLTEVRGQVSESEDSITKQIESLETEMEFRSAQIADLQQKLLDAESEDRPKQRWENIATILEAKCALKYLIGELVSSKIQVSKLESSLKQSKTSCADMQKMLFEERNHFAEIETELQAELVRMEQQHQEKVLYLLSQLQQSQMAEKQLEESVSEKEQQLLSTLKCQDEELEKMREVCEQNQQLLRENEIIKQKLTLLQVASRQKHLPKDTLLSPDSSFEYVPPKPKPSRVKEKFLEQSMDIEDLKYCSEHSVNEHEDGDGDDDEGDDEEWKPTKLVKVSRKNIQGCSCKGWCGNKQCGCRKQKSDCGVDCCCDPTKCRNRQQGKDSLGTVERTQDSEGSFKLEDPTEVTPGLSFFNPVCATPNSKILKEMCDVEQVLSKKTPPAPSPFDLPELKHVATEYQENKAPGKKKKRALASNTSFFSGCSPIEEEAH
Put plainly: Inhibition of porcine brain microtubule-stimulated human recombinant GST-tagged Kif4A ATPase activity at 1 mM by microplate reader in presence of Mg2+ ATP relative to control. In outline: as §2

On to `COc1ccc2[nH]cc(/C(C#N)=C/c3cccnc3)c2c1`, for which the GI50 – broadly, the concentration giving 50% growth inhibition – in the experiment with HepG2 was over 50 µM; in the experiment on MDA-MB-231, 16.8 µM; in the experiment on MCF7, 15.8 µM; in experiment [1], over 50 µM; in the experiment on A549 it was 9.4 µM; in the experiment with K562, 4 µM. The GI50 in the experiment on NCI-H460 is 8.2 µM; in the experiment on HT-29, 26.2 µM.
As for `Nc1ncnc2c1ncn2[C@@H]1O[C@H](COP(=O)(O)OP(=O)(O)NP(=O)(O)O)[C@@H](O)[C@H]1O`, the inhibition in [2] and in experiment [3] was over 30% each time.
